19 compounds from ChEMBL document CHEMBL1123702, “Functionalized DL-amino acid derivatives. Potent new agents for the treatment of epilepsy” (J Med Chem, 1987) can be followed below.

Data set [1] can be described thus: Neurologic toxicity activity was determined by rotarod toxicity test (Phase IV Pharmacological Evaluation). In kind it is organism-based. As to conditions: mouse, in vivo. In general terms: In the rotarod test animals must keep their balance on a rotating rod.
For data set [2], the system named is Mus musculus. In words: Anticonvulsant activity was determined by subcutaneous Metrazol-induced convulsions seizure test (Phase IV Pharmacological Evaluation). The following applies: sc. In kind it is functional. The procedure, abridged: (§1)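 MES protection: hind-limb tonic extension abolished. sc Met: pentylenetetrazole 85 mg/kg as 0.5% solution sc, 30 min observation; protection: no threshold clonic seizure of 5 s or more. Toxicity: failing to stay 1 min on a 6 rpm rod. PI = TD50/MES ED50.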

For data set [3], the system named is Mus musculus. In words: Anticonvulsant activity was determined by subcutaneous picrotoxin test (CD97=3.15 mg/kg) (Phase V Pharmacological Evaluation). In kind it is functional. As to conditions: sc.
The subject of data set [4] is Mus musculus. In words: Anticonvulsant activity was determined by subcutaneous Metrazol-induced convulsions (sc MET)(Phase V Pharmacological Evaluation). In kind it is functional. In a few lines: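 Mice, normally eight per dose; Metrazol 85 mg/kg (CD97) as 0.5% solution sc in posterior midline. Animals isolated and observed 30 min; protection: no threshold seizure (a clonic spasm episode of at least 5 s).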

Data set [5] deals with Mus musculus. In words: Anticonvulsant activity was determined by subcutaneous bicuculline test (CD97=2.70 mg/kg) (Phase V Pharmacological Evaluation). In kind it is functional. The following applies: sc.
For data set [6], the system named is Mus musculus. Nature of the data set: Anticonvulsant activity was determined by subcutaneous Metrazol-induced convulsions seizure test (Phase II Pharmacological Evaluation). As to conditions: sc. In kind it is functional. The procedure, abridged: (§2)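 MES protection: hind-limb tonic extension abolished; saline drop in eye before electrodes. sc Met: pentylenetetrazole 85 mg/kg as 0.5% solution sc in posterior midline, 30 min observation; protection: no clonic spasm episode of at least 5 s. Rotarod toxicity: falling off a 1-in. rod at 6 rpm within 1 min. PI = TD50/MES ED50.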

A short description of data set [7]: Neurologic toxicity activity was determined by rotarod toxicity test (Phase II Pharmacological Evaluation). In kind it is organism-based. As to conditions: mouse, in vivo.
Data set [8] is filed under the species Mus musculus. In words: Anticonvulsant activity was determined by rotarod toxicity test (neurologic toxicity) at an interval of 0.5 h. In kind it is organism-based. The following applies: in vivo. The procedure, abridged:
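Phase I screen in male Carworth Farms No. 1 mice, ip at 30, 100 and 300 mg/kg, read at 0.5 h. Four mice per dose on a 1-in. knurled rod at 6 rpm; neurotoxicity is failure to remain on it for 1 min. Scored 0–4: 0 = none at 600 mg/kg, then 1–4 = activity at 600, 300, 100 or 30 mg/kg.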

The species named for data set [9] is Mus musculus. Nature of the data set: Anticonvulsant against maximal electroshock induced convulsions after 30 min. In kind it is functional. The procedure, abridged: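 Male Carworth Farms No. 1 mice, test agent given ip at 30, 100 and 300 mg/kg (one agent also at 600 mg/kg); read at 0.5 h. Electroshock via electrodes, with a drop of 0.9% saline in the eye first. Protection is abolition of the hind-limb tonic extension. One mouse per dose. Scored 0–4 by the lowest dose with noticeable activity.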
On the technique in general: Protection in the maximal electroshock model is a classic sign of anticonvulsant action.

Data set [10] has as its system Mus musculus. Nature of the data set: Anticonvulsant against s.c. Metrazol-induced convulsions after 30 min. In kind it is functional. In a few lines: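 Mice (male Carworth Farms No. 1) got ip doses of 30, 100 or 300 mg/kg (600 mg/kg for one agent), checked at 0.5 h. Pentylenetetrazole 85 mg/kg as a 0.5% solution was injected sc in the posterior midline, then the animal was watched for 30 min. Protection means no threshold seizure (clonic spasms lasting ≥5 s). Single animals per dose; scored 0–4 by dose level.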

A short description of data set [11]: Protectivity index is the ratio of TD50 /MES ED50 from Phase-II evaluation. In kind it is functional. The procedure, abridged:
as §2

The species entered for data set [12] is Mus musculus. In words: Anticonvulsant activity was determined by maximum-induced convulsions electroshock seizure test (Phase II Pharmacological Evaluation). In kind it is functional.
The species named for data set [13] is Mus musculus. Nature of the data set: Anticonvulsant activity was determined by maximum-induced convulsions electroshock seizure test (Phase IV Pharmacological Evaluation). In kind it is functional.
A short description of data set [14]: Protectivity index is the ratio of TD50 /MES ED50 from Phase-IV evaluation. In kind it is functional. In a few lines:
as §1

The test system of data set [15] is Mus musculus. Nature of the data set: Anticonvulsant activity was determined by subcutaneous pentylenetetrazole seizure test (Phase IV Pharmacological Evaluation). In kind it is functional. As to conditions: sc. The procedure, abridged:
as §1

For data set [16], the species on record is Mus musculus. Nature of the data set: Anticonvulsant activity was determined by maximum-induced convulsions electroshock seizure test (Phase III Pharmacological Evaluation). In kind it is functional.

Non-standard residues stand in square brackets, D forms with d. Residues, ends and D or L forms follow the SMILES beside them. ξ: configuration not given here. *: point of attachment. NHBn = c1ccc(CN*)cc1; ξA = CC(N)C(=O)O Where only a bound is given, the exact number is not on record here.

A word on the TD50: it is the dose at which the toxic effect under study appears in half of the subjects. Usually ED50 stands for the midpoint of the dose-response relation. High values mean weaker potency, low ones greater potency. For `CCC1(C)CC(=O)NC1=O` (stereo unspecified) [ETHOSUXIMIDE], the TD50 in data set [1] amounted to 879 mg/kg; in data set [7], 441 mg/kg. Moreover, the ED50 in data set [2] turned out to be 192 mg/kg; in [3], 243 mg/kg; in [4], 130 mg/kg; in [5] it was 459 mg/kg; in data set [6], 130 mg/kg.

`CC(C)C(=O)NC(C)C(=O)NCc1ccccc1` (stereo unspecified) gave a Toxicity in data set [8] of 0. In data set [9], this compound yielded an MES of 0. For the same compound, the MET in data set [10] came to 0.

On to `CSCCC(NC(C)=O)C(=O)NCc1ccccc1` (stereo unspecified), for which the Toxicity in data set [8] amounted to 0. Further, the MES in data set [9] was determined as 2. The compound also gave an MET in data set [10] of 0.

In [8], `COc1cccc(CNC(=O)C(C)NC(C)=O)c1` (stereo unspecified) registered a Toxicity of 0. The MES in [9] is reported as 2. The same compound returned an MET in data set [10] of 0.

Consider `CC(=O)NC(C)C(=O)NCc1cccc(F)c1` (stereo unspecified), for which the Protective Index in [11] was greater than 6.46. Further, the figures for the ED50 in data set [6] and in data set [12] were 142 mg/kg and 77.4 mg/kg, respectively. This compound showed a Toxicity in [8] of 0. In addition, in data set [9], the MES is given as 3. This compound also showed an MET in data set [10] of 0.

In [8], `CC(NC(=O)C(C)(C)C)C(=O)NCc1ccccc1` (stereo unspecified) displayed a Toxicity of 0. In data set [9], this compound gave an MES of 2. The MET in [10] is on record as 2.

`CC(=O)NCCC(=O)NCc1ccccc1`: the Toxicity in [8] is given as 0. Moreover, the MES in data set [9] stood at 0. In addition, in [10], the MET is 0.

Compound `CC(=O)NC(C)C(=O)NC(c1ccccc1)c1ccccc1` (stereo unspecified) showed a Toxicity in [8] of 0. In [9], the MES turned out to be 0. Besides, the MET in data set [10] worked out at 0.

In the case of `CC(=O)NCC(=O)NC(C)C(=O)NCc1ccccc1` (stereo unspecified) (Ac-Gly-[ξA]-NHBn), the Toxicity in data set [8] worked out at 0. In addition, in data set [9], the MES came out at 0. Further, the MET in data set [10] was 0.

With `CCCC(CCC)C(=O)O` [VALPROIC ACID], the ED50 in data set [13] turned out to be 665 mg/kg; in data set [2], 388 mg/kg; in [3] it was 387 mg/kg; in data set [4], 149 mg/kg; in data set [5], 360 mg/kg; in [6], 149 mg/kg. The compound further returned an ED50 in data set [12] of 272 mg/kg.

For the compound `CC(=O)NCC(=O)NCc1ccccc1`, the Toxicity in data set [8] was 2. The MES in data set [9] was 2. The MET in [10] is listed as 0.

In [8], `CC(=O)NCC(C)C(=O)NCc1ccccc1` (stereo unspecified) gave a Toxicity of 0. In [9], this compound registered an MES of 2. This compound returned an MET in data set [10] of 0.

On to `CC(=O)NC(Cc1ccccc1)C(=O)NCc1ccccc1` (stereo unspecified), for which, in data set [8], the Toxicity is recorded as 0. In [9], the MES is on record as 0. The MET in [10] was found to be 0.

Compound `CC(=O)NC(C(=O)NCc1ccccc1)(c1ccccc1)c1ccccc1` came in with a Toxicity in data set [8] of 0. Further, in data set [9], the MES was 0. In data set [10], this compound showed an MET of 0.

In the case of `CC(=O)NC(C(=O)NCc1ccccc1)c1ccccc1` (stereo unspecified), the ED50 stood at 46.7 mg/kg in data set [13] and 20.3 mg/kg in data set [12]. For the same compound, the results for the TD50 in data set [1] and in [7] were 241 mg/kg and 96.9 mg/kg, respectively. The results for the Protective Index in data set [11] and in data set [14] were 4.77 and 5.17, respectively. In addition, the Toxicity in data set [8] stood at 2. In [9], this compound came in with an MES of 4. Also, in data set [10], the MET is 0.

In data set [8], `CC(=O)NC(C(=O)NCc1ccccc1)C(C)C` (stereo unspecified) yielded a Toxicity of 0. The compound also registered an MES in [9] of 2. The MET in data set [10] is listed as 0.

`CNC(=O)C(C)NC(C)=O` (stereo unspecified): in data set [8], the Toxicity is recorded as 0. The compound further gave an MES in data set [9] of 0. Moreover, the MET in data set [10] was determined as 0.

In data set [8], `CC(=O)NC(C)C(=O)NCC(=O)NCc1ccccc1` (stereo unspecified) (Ac-[ξA]-Gly-NHBn) registered a Toxicity of 0. Further, the MES in [9] is recorded as 0. The compound also displayed an MET in [10] of 0.

Regarding `CC(=O)NC(C)C(=O)NCc1ccccc1` (stereo unspecified), the ED50 came to 134 mg/kg in [3]; 266 mg/kg in data set [15]; 123 mg/kg in data set [16]; 205 mg/kg in data set [5]; 76.5 mg/kg in [12]. In addition, the Protective Index in data set [11] was 5.93; in [14], greater than 8.15. In addition, in data set [8], the Toxicity came to 1. This compound registered an MES in [9] of 3. In data set [10], this compound had an MET of 0.
